Reference: ChEMBL document CHEMBL1759954, “Synthesis of some novel 3-(1-(1-substitutedpiperidin-4-yl)-1H-1,2,3-triazol-4-yl)-5-substituted phenyl-1,2,4-oxadiazoles as antifungal agents” (2011)
Values after ≈ are worked out from the molar mass of the structure shown. Active and inactive are the calls of the source. The calls are words filed in the database; no cut-off is given here.

How the values were obtained:
Candida albicans = test: Antifungal activity against Candida albicans; assay type: functional
Method in brief: (§1)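 In vitro MIC determination by standard agar method, cited from earlier work; fungal strains tested were Candida albicans, Fusarium oxysporum, Aspergillus flavus, Aspergillus niger and Cryptococcus neoformans, with miconazole and fluconazole run as reference standards.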

Cryptococcus neoformans [1] = test: Antifungal activity against Cryptococcus neoformans; assay type: functional; method in brief: as §1
Aspergillus flavus [2] = test: Antifungal activity against Aspergillus flavus; assay type: functional; method in brief: as §1
Aspergillus niger [3] = test: Antifungal activity against Aspergillus niger; assay type: functional; method in brief: as §1
Fusarium oxysporum [4] = test: Antifungal activity against Fusarium oxysporum; assay type: functional; method in brief: as §1
Fusarium oxysporum [5] = test: Antifungal activity against Fusarium oxysporum up to 200 ug/ml; assay type: functional, organism-based; method in brief: as §1
Cryptococcus neoformans [6] = test: Antifungal activity against Cryptococcus neoformans up to 200 ug/ml; assay type: functional, organism-based; method in brief: as §1
Aspergillus niger [7] = test: Antifungal activity against Aspergillus niger up to 200 ug/ml; assay type: functional, organism-based; method in brief: as §1
Aspergillus flavus [8] = test: Antifungal activity against Aspergillus flavus up to 200 ug/ml; assay type: functional, organism-based; method in brief: as §1

Row | SMILES | MIC (Candida albicans) [µg/mL] | MIC (Cryptococcus neoformans [1]) [µg/mL] | MIC (Aspergillus flavus [2]) [µg/mL] | MIC (Aspergillus niger [3]) [µg/mL] | MIC (Fusarium oxysporum [4]) [µg/mL] | Activity (Fusarium oxysporum [5]) | Activity (Cryptococcus neoformans [6]) | Activity (Aspergillus niger [7]) | Activity (Aspergillus flavus [8])
1 | CCCC(=O)N1CCC(n2cc(-c3noc(-c4ccccc4)n3)nn2)CC1 | 90 (≈ 246 µM) | 150 (≈ 409 µM) | 35 (≈ 95.5 µM) | 47.5 (≈ 130 µM) | 100 (≈ 273 µM) | – | – | – | –
2 | CC(C)(C)OC(=O)N1CCC(n2cc(-c3noc(-c4ccccc4)n3)nn2)CC1 | 80 (≈ 202 µM) | 120 (≈ 303 µM) | 85 (≈ 214 µM) | 100 (≈ 252 µM) | – | inactive | – | – | –
3 | CCC(=O)N1CCC(n2cc(-c3noc(-c4ccccc4)n3)nn2)CC1 | 50 (≈ 142 µM) | – | 30 (≈ 85.1 µM) | – | 60 (≈ 170 µM) | – | inactive | inactive | –
4 | CCN1CCC(n2cc(-c3noc(-c4ccc(Cl)cc4)n3)nn2)CC1 | 70 (≈ 195 µM) | 100 (≈ 279 µM) | 35 (≈ 97.5 µM) | 40 (≈ 111 µM) | 80 (≈ 223 µM) | – | – | – | –
5 | CC(=O)N1CCC(n2cc(-c3noc(-c4ccc(Cl)cc4)n3)nn2)CC1 | 40 (≈ 107 µM) | – | 150 (≈ 402 µM) | 70 (≈ 188 µM) | 30 (≈ 80.5 µM) | – | inactive | – | –
6 | O=C(c1ccccc1)N1CCC(n2cc(-c3noc(-c4ccc(Cl)cc4)n3)nn2)CC1 | 75 (≈ 172 µM) | 100 (≈ 230 µM) | 65 (≈ 149 µM) | – | 85 (≈ 195 µM) | – | – | inactive | –
7 | CC(=O)N1CCC(n2cc(-c3noc(-c4ccccc4)n3)nn2)CC1 | 35 (≈ 103 µM) | – | – | 95 (≈ 281 µM) | 35 (≈ 103 µM) | – | inactive | – | inactive
8 | CS(=O)(=O)N1CCC(n2cc(-c3noc(-c4ccc(Cl)cc4)n3)nn2)CC1 | 30 (≈ 73.4 µM) | 40 (≈ 97.8 µM) | 15 (≈ 36.7 µM) | 15 (≈ 36.7 µM) | 35 (≈ 85.6 µM) | – | – | – | –
9 | Clc1ccc(COC(Cn2ccnc2)c2ccc(Cl)cc2Cl)c(Cl)c1 (stereo not given) [MICONAZOLE] | 25 (≈ 60.1 µM) | 25 (≈ 60.1 µM) | 12.5 (≈ 30 µM) | 12.5 (≈ 30 µM) | 25 (≈ 60.1 µM) | – | – | – | –
10 | CS(=O)(=O)N1CCC(n2cc(-c3noc(-c4ccccc4)n3)nn2)CC1 | 50 (≈ 134 µM) | 25 (≈ 66.8 µM) | 40 (≈ 107 µM) | 40 (≈ 107 µM) | 30 (≈ 80.1 µM) | – | – | – | –
11 | c1ccc(CN2CCC(n3cc(-c4noc(-c5ccccc5)n4)nn3)CC2)cc1 | 50 (≈ 129 µM) | 70 (≈ 181 µM) | 50 (≈ 129 µM) | 150 (≈ 388 µM) | 65 (≈ 168 µM) | – | – | – | –
12 | CCN1CCC(n2cc(-c3noc(-c4ccccc4)n3)nn2)CC1 | 90 (≈ 277 µM) | 150 (≈ 462 µM) | 35 (≈ 108 µM) | 47.5 (≈ 146 µM) | 100 (≈ 308 µM) | – | – | – | –
13 | c1ccc(-c2nc(-c3cn(C4CCNCC4)nn3)no2)cc1 | 60 (≈ 202 µM) | 90 (≈ 304 µM) | 50 (≈ 169 µM) | 100 (≈ 337 µM) | 100 (≈ 337 µM) | – | – | – | –
14 | O=C(c1ccc(Cl)cc1)N1CCC(n2cc(-c3noc(-c4ccccc4)n3)nn2)CC1 | 45 (≈ 103 µM) | 45 (≈ 103 µM) | 40 (≈ 92 µM) | 42.5 (≈ 97.7 µM) | 40 (≈ 92 µM) | – | – | – | –
15 | O=C(c1ccccc1)N1CCC(n2cc(-c3noc(-c4ccccc4)n3)nn2)CC1 | 90 (≈ 225 µM) | 100 (≈ 250 µM) | 65 (≈ 162 µM) | – | – | inactive | – | inactive | –
16 | Cc1ccc(S(=O)(=O)N2CCC(n3cc(-c4noc(-c5ccccc5)n4)nn3)CC2)cc1 | 60 (≈ 133 µM) | 40 (≈ 88.8 µM) | 45 (≈ 99.9 µM) | 37.5 (≈ 83.2 µM) | 70 (≈ 155 µM) | – | – | – | –
17 | CN1CCC(n2cc(-c3noc(-c4ccccc4)n3)nn2)CC1 | 50 (≈ 161 µM) | – | 30 (≈ 96.7 µM) | – | 60 (≈ 193 µM) | – | inactive | inactive | –
18 | CCC(=O)N1CCC(n2cc(-c3noc(-c4ccc(Cl)cc4)n3)nn2)CC1 | 35 (≈ 90.5 µM) | – | 30 (≈ 77.6 µM) | 100 (≈ 259 µM) | 40 (≈ 103 µM) | – | inactive | – | –
19 | OC(Cn1cncn1)(Cn1cncn1)c1ccc(F)cc1F [FLUCONAZOLE] | 5 (≈ 16.3 µM) | 5 (≈ 16.3 µM) | 5 (≈ 16.3 µM) | 10 (≈ 32.7 µM) | 5 (≈ 16.3 µM) | – | – | – | –
20 | CN1CCC(n2cc(-c3noc(-c4ccc(Cl)cc4)n3)nn2)CC1 | 35 (≈ 102 µM) | – | 15 (≈ 43.5 µM) | 15 (≈ 43.5 µM) | 50 (≈ 145 µM) | – | inactive | – | –
